The nature of series [1]: Drug level in Sprague-Dawley rat brain at 10 mg/kg, po after 4 hrs. The following applies: read-out: Drug uptake. More on the design: dose 10 mg/kg, route oral. The series is classed as ADME, organism-based. The method in brief:
(§1)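 Femoral-artery-cannulated male Sprague-Dawley rats (300-350 g), n = 3, were given 10 mg/kg orally in vehicle. Blood was drawn predose and at 1, 2 and 4 h; brains were collected at 4 h and stored at -80 °C. Plasma or brain homogenate was pooled from three rats per time point, protein-precipitated and analysed by LC/MS/MS. Quantitation limits were 2 ng/mL plasma and 2 ng/g brain.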

Series [2] is described as follows: Drug level in Sprague-Dawley rat plasma at 10 mg/kg, po after 1 hr. More on the design: dose 10 mg/kg, route oral. Type of series: ADME, organism-based. The method in brief: as §1
Series [3] deals with T1, Melanin-concentrating hormone receptor 1 (Rattus norvegicus, UniProt P97639). The series is described as follows: Displacement of [3H]SNAP 7941 from rat MCHR1 expressed in HEK293 cells. The series is classed as cell-based. The method in brief: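 Membranes from PEAK-RAPID HEK293 cells transiently transfected with rat MCH1 were incubated with varying concentrations of [3H]SNAP-7941. Buffer was 50 mM Tris, 10 mM MgCl2, 0.16 mM PMSF, 1 mM 1,10-phenanthroline, 0.2% BSA, pH 7.4; incubation 25 °C, 90 min. Ki is the mean ± SEM of n = 3.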
T1 sequence (P97639 whole entry): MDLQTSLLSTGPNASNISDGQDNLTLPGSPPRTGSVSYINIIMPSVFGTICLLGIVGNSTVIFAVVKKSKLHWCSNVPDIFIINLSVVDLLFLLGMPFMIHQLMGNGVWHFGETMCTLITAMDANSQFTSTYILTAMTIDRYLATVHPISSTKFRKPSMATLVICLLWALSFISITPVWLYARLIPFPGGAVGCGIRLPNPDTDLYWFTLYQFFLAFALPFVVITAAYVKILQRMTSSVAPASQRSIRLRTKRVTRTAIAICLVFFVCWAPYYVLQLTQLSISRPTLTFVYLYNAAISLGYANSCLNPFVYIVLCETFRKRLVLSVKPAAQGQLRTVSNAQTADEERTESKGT

A short description of series [4]: Drug level in Sprague-Dawley rat plasma at 10 mg/kg, po after 4 hrs. More on the design: dose 10 mg/kg, route oral. Type of series: ADME, organism-based. An outline of the steps: as §1
Series [5] addresses T1, Melanin-concentrating hormone receptor 1. The series is described as follows: Antagonist activity at rat MCHR1 expressed in HEK293 cells assessed as effect on calcium mobilization. Type of series: functional, cell-based. The method in brief: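 HEK293 cells stably expressing rat MCH1 were seeded for 16 h, loaded with 1.5 µM Fluo4 in HBSS for 60 min, washed, and preincubated 20 min with a range of test concentrations. They were then challenged with 30 nM MCH peptide. Calcium-driven fluorescence was read on a FLIPR, and IC50 came from nonlinear curve fitting.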

Series [6] in a line: Drug level in Sprague-Dawley rat plasma at 10 mg/kg, po after 2 hrs. Set-up: dose 10 mg/kg, route oral. Type of series: ADME, organism-based. An outline of the steps: as §1
Series [7] can be described thus: Plasma clearance in Sprague-Dawley rat at 2 mg/kg, po and 1 mg/kg, iv. Type of series: ADME, organism-based. An outline of the steps: (§2)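 Male Sprague-Dawley rats (200-250 g), n = 2, received 1 mg/kg iv, then 2 mg/kg orally in the same rat 24 h later. Plasma was taken from sampled blood by centrifugation and analysed by turbulent-flow LC/MS/MS. For blood/plasma distribution, blood was spiked at 109 ng/mL. Parameters came from plasma concentration-time profiles.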

Series [8] in a line: Tmax in Sprague-Dawley rat at 2 mg/kg, po and 1 mg/kg, iv. The series is classed as ADME, organism-based. The following applies: in vivo. The method in brief: as §2
The species entered for series [9] is Rattus norvegicus. The series is described as follows: Anxiolytic activity in rat assessed as increase in social interaction time relative to control. The series is classed as functional. An outline of the steps:
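Rats were acclimated 5 days, housed singly 5 days and handled 5 min daily. Weight-matched (±5%) unfamiliar pairs got identical treatment 1 h before testing, five pairs per group. Chlordiazepoxide 5 mg/kg was the reference. Pairs were placed 15 min in a floor-gridded arena, sessions were videotaped, and social interaction time was scored.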

The nature of series [10]: Half life in Sprague-Dawley rat at 2 mg/kg, po and 1 mg/kg, iv. Particulars: in vivo. Type of series: ADME, organism-based. An outline of the steps:
as §2

The nature of series [11]: Cmax in Sprague-Dawley rat at 2 mg/kg, po and 1 mg/kg, iv. The series is classed as ADME, organism-based. Particulars: in vivo. The method in brief:
as §2

For series [12], the system named is Rattus norvegicus. Kind of series: Anxiolytic activity in rat assessed as increase in social interaction time at 0.3 mg/kg, po relative to control.
Series [13] can be described thus: Blood clearance in Sprague-Dawley rat at 2 mg/kg, po and 1 mg/kg, iv. Type of series: ADME, organism-based. The following applies: whole blood. An outline of the steps: as §2
Series [14] is described as follows: Bioavailability in Sprague-Dawley rat at 2 mg/kg, po and 1 mg/kg, iv. Type of series: ADME, organism-based. Particulars: in vivo. An outline of the steps: as §2
Series [15] in a line: Volume of distribution in Sprague-Dawley rat at 2 mg/kg, po and 1 mg/kg, iv. Particulars: in vivo, read-out: Vss. Type of series: ADME, organism-based. An outline of the steps:
as §2

The nature of series [16]: Cmax in Sprague-Dawley rat at 1 mg/kg, po and 1 mg/kg, iv. The series is classed as ADME, organism-based. The following applies: in vivo. An outline of the steps: (§3)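 Sprague-Dawley rats were dosed 1 mg/kg orally (n = 2) and 1 mg/kg iv (n = 2). Plasma concentration-time profiles were measured by LC/MS/MS and used for pharmacokinetic analysis.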
A short description of series [17]: Volume of distribution in Sprague-Dawley rat at 1 mg/kg, po and 1 mg/kg, iv. Type of series: ADME, organism-based. The following applies: in vivo, read-out: Vss. The method in brief: as §3
Series [18] can be described thus: Tmax in Sprague-Dawley rat at 1 mg/kg, po and 1 mg/kg, iv. Particulars: in vivo. Type of series: ADME, organism-based. The method in brief: as §3
Series [19] can be described thus: Plasma clearance in Sprague-Dawley rat at 1 mg/kg, po and 1 mg/kg, iv. The series is classed as ADME, organism-based. An outline of the steps: as §3
The nature of series [20]: Bioavailability in Sprague-Dawley rat at 1 mg/kg, po and 1 mg/kg, iv. Type of series: ADME, organism-based. The following applies: in vivo. An outline of the steps:
as §3

The nature of series [21]: Half life in Sprague-Dawley rat at 1 mg/kg, po and 1 mg/kg, iv. Type of series: ADME, organism-based. The following applies: in vivo. The method in brief: as §3

As for `Cc1ccc(NC(=O)C(C)C)cc1C1CCN(CCCNC(=O)C(c2ccccc2)c2ccccc2)CC1`, the concentration at 4 h in series [1] was 13 ng/g; in [4], 75 ng/mL. In addition, the concentration at 1 h in series [2] came out at 69 ng/mL. This molecule yielded an inhibition constant (Ki) in series [3] of 3 nM. Further, the IC50 in series [5] was determined as 27 nM. Moreover, in series [6], the concentration at 2 h is 59 ng/mL.
In the case of `CCC(C(=O)NCCCN1CCC(c2cccc(NC(=O)C(C)C)c2)CC1)(c1ccccc1)c1ccccc1`, in [5], the IC50 amounted to 190 nM.
As for `CC(C)C(=O)Nc1cccc(C2CCN(CCCNC(=O)C(C)(c3ccccc3)c3ccccc3)CC2)c1`, the affinity in [3] corresponds to a Ki of 7.5 nM. Also, the IC50 in series [5] was 140 nM.
The molecule `CC(C)C(=O)Nc1cccc(C2CCN(CCCCCCNC(=O)C(c3ccccc3)c3ccccc3)CC2)c1` displayed an inhibition constant (Ki) in series [3] of 29 nM. Further, in [5], the half-maximal inhibitory concentration (IC50) is 600 nM.
As to `CC(C)C(=O)Nc1cccc(C2CCN(CCCNC(=O)C(c3ccccc3)c3ccccc3)CC2)c1`, the concentration at 1 h in [2] was determined as 15 ng/mL. In addition, the affinity in [3] corresponds to a Ki of 1.9 nM. This molecule had a concentration at 4 h in series [4] of 15 ng/mL. Also, the half-inhibitory concentration (IC50) in series [5] came out at 25 nM. Further, the concentration at 2 h in [6] came to 12 ng/mL.
As for `CC(C)C(=O)Nc1cccc(C2CCN(CCCCNC(=O)C(c3ccccc3)c3ccccc3)CC2)c1`, in series [3], the Ki is 50 nM. The IC50 in [5] is 620 nM.
As for `CC(C)C(=O)Nc1cccc(C2CCN(CCCNC(=O)C(c3ccc(F)cc3)c3ccc(F)cc3)CC2)c1`, affinity in [3] was put at a Ki of 1.4 nM. Besides, the IC50 in series [5] came out at 13 nM.
`CC(C)C(=O)Nc1cccc(C2CCN(CCCCCNC(=O)C(c3ccccc3)c3ccccc3)CC2)c1` gave an inhibition constant (Ki) in [3] of 47 nM.
With `CC(C)C(=O)Nc1cc(C2CCN(CCCNC(=O)C(c3ccc(F)cc3)c3ccc(F)cc3)CC2)c(F)cc1F`, the clearance is 40 mL/min/kg in series [7] and 60 mL/min/kg in [13]. This molecule also registered a Ki in series [3] of 1.8 nM. The time of peak concentration (Tmax) in [8] was 0.6 h. In addition, the Activity in the series filed under Rattus norvegicus [9] turned out to be 69.3 s. Further, in the series listed under Rattus norvegicus [9] (Rattus norvegicus, read-out: MED), the minimal effective dose was found to be 0.3 mg/kg. Also, in [10], the half-life was 2.1 h. The same molecule returned a Cmax in series [11] of 80 ng/mL. In addition, in [5], the 50% inhibitory concentration (IC50) turned out to be 34 nM. In the series with Rattus norvegicus [12], the Time stood at 69.3 s. For the same molecule, in series [14], the bioavailability is 48%. Besides, in series [15], the Vd was determined as 3.6 L/kg.
The molecule `CCCCCC(C(=O)NCCCN1CCC(c2cccc(NC(=O)C(C)C)c2)CC1)(c1ccccc1)c1ccccc1` yielded a Ki in series [3] of 8.5 nM.
Take `CC(C)C(=O)Nc1c(F)cc(F)c(C2CCN(CCCNC(=O)C(c3ccc(F)cc3)c3ccc(F)cc3)CC2)c1F`: the affinity in series [3], expressed as Ki, was 2.9 nM.
Molecule `Cc1ccc(NC(=O)C(C)C)cc1C1CCN(CCCNC(=O)[C@H](C)c2ccc(F)cc2)CC1` showed an inhibition constant Ki in series [3] of 28 nM. Further, in series [5], the IC50 is 65 nM.
`Cc1ccc(NC(=O)C(C)C)cc1C1CCN(CCCNC(=O)C2(c3ccc(F)cc3)CCCC2)CC1` came in with a Ki in series [3] of 3.8 nM. In addition, the IC50 in series [5] is 44 nM.
In the case of `Cc1ccc(C2CCN(CCCNC(=O)C(c3ccccc3)c3ccccc3)CC2)cc1NC(=O)C(C)C`, affinity in [3] was put at a Ki of 500 nM. For the same molecule, the concentration for half-maximal inhibition (IC50) in [5] is over 1000 nM.
The corresponding values for `Cc1ccc(NC(=O)C(C)C)cc1C1CCN(CCCNC(=O)C(O)(c2ccccc2)c2ccccc2)CC1` are 0.6 nM and 27 nM.
The corresponding values for `CC(C)C(=O)Nc1cccc(C2CCN(CCNC(=O)C(c3ccccc3)c3ccccc3)CC2)c1` are 1.9 nM and 57 nM.
Consider `Cc1ccc(NC(=O)C(C)C)cc1C1CCN(CCCNC(=O)[C@@H](C)c2ccc(F)cc2)CC1`, for which the clearance in [7] is 25 mL/min/kg; in [13], 55 mL/min/kg. The molecule further registered a Ki in series [3] of 10 nM. Also, the time of peak concentration (Tmax) in series [8] was determined as 2.2 h. For the same molecule, in series [10], the half-life is 4.2 h. The molecule further returned a Cmax in series [11] of 305 ng/mL. The IC50 in series [5] is 26 nM. Besides, the bioavailability in series [14] worked out at 81%. For the same molecule, the Vd in series [15] stood at 3.4 L/kg.
`Cc1ccc(NC(=O)C(C)C)cc1C1CCN(CCCNC(=O)C2(c3ccc(F)cc3)CCCCC2)CC1` displayed a Ki in [3] of 1.9 nM. Also, in series [5], the IC50 turned out to be 190 nM.
Regarding `Cc1ccc(NC(=O)C(C)C)cc1C1CCN(CCCNC(=O)C(c2ccc(F)cc2)c2ccc(F)cc2)CC1`, the Ki in series [3] was found to be 0.62 nM. For the same molecule, the IC50 in series [5] was 27 nM.
The corresponding values for `Cc1ccc(NC(=O)C(C)C)cc1C1CCN(CCCNC(=O)C(C)c2ccccc2)CC1` (single isomer, unassigned; form 1) are 34 nM and 68 nM.
In the same order, the values of `Cc1ccc(NC(=O)C(C)C)cc1C1CCN(CCCNC(=O)C(C)c2ccccc2)CC1` (single isomer, unassigned; form 2) are 37 nM and 130 nM.
On to `CNC1=Nc2ccc(Cl)cc2C(c2ccccc2)=[N+]([O-])C1` [CHLORDIAZEPOXIDE], for which the Time in the series on Rattus norvegicus [12] stood at 85.1 s.
On to `COCC1=C(C(=O)OC)[C@H](c2ccc(F)c(F)c2)N(C(=O)NCCCN2CCC(c3cccc(NC(C)=O)c3)CC2)C(=O)N1` [SNAP-7941], for which the Ki in [3] was determined as 0.25 nM. Besides, in [16], the peak concentration (Cmax) came out at 2.02 ng/mL. For the same molecule, the Vd in series [17] stood at 24 L/kg. Also, in [18], the Tmax was determined as 4 h. The same molecule had a clearance in series [19] of 153 mL/min/kg. In addition, the bioavailability in series [20] turned out to be 6%. The half-life in [21] was 1.7 h.

The record behind these values is ChEMBL document CHEMBL1148740, “Synthesis and SAR investigations for novel melanin-concentrating hormone 1 receptor (MCH1) antagonists Part 1. The discovery of arylacetamides as viable replacements for the dihydropyrimidinone moiety of an HTS hit” (J Med Chem, 2007).
